Assay results taken from ChEMBL document CHEMBL5108039, “Piperazine tethered bergenin heterocyclic hybrids: design, synthesis, anticancer activity, and molecular docking studies” (RSC Med Chem, 2022).

Columns and labels:
HCT-15 = assay: Cytotoxicity against human HCT-15 cells assessed as cell growth inhibition; type: functional, cell-based
Outline: (§1)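 Compounds were dissolved in sterile DMSO as 10 mg ml−1 stocks and tested for in vitro growth inhibition of human cancer cell lines. Doxorubicin was the standard drug and DMSO (0.01%) the vehicle control. IC50 values are reported as means.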

CAL-27 [1] = assay: Cytotoxicity against human CAL-27 cells assessed as cell growth inhibition; type: functional, cell-based; outline: as §1
SCC-9 [2] = assay: Cytotoxicity against human SCC-9 cells assessed as cell growth inhibition; type: functional, cell-based; outline: as §1
A549 = assay: Cytotoxicity against human A549 cells assessed as cell growth inhibition; type: functional, cell-based
Outline: (§2)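 Compounds were dissolved in sterile DMSO as 10 mg ml−1 stocks and tested in vitro for cytotoxicity in a cell-line panel, with DMSO (0.01%) as vehicle control and doxorubicin as standard. Mean IC50 values were reported, and the normal lung epithelial cells were tested up to 100 μM.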

[3] = Cytotoxicity against human BEAS-2B cells assessed as cell growth inhibition; type: toxicity, cell-based; outline: as §2
CAL-27 [4] = assay: Cell cycle arrest in human CAL-27 cells assessed as accumulation at G0/G1 phase at 0.5 uM incubated for 24 hrs by flow cytometry (reference value: 77.6 %); type: functional
CAL-27 [5] = assay: Cell cycle arrest in human CAL-27 cells assessed as accumulation at S phase at 0.5 uM incubated for 24 hrs by flow cytometry (reference value: 3.6 %); type: functional
CAL-27 [6] = assay: Cell cycle arrest in human CAL-27 cells assessed as accumulation at G2/M phase at 0.5 uM incubated for 24 hrs by flow cytometry (reference value: 11.9 %); type: functional
SCC-9 [7] = assay: Cell cycle arrest in human SCC-9 cells assessed as accumulation at G0/G1 phase at 0.5 uM incubated for 24 hrs by flow cytometry (reference value: 70.8 %); type: functional
SCC-9 [8] = assay: Cell cycle arrest in human SCC-9 cells assessed as accumulation at S phase at 0.5 uM incubated for 24 hrs by flow cytometry (reference value: 14.4 %); type: functional
SCC-9 [9] = assay: Cell cycle arrest in human SCC-9 cells assessed as accumulation at G2/M phase at 0.5 uM incubated for 24 hrs by flow cytometry (reference value: 14.2 %); type: functional
CAL-27 [10] = assay: Induction of apoptosis in human CAL-27 cells assessed as live cells at 0.5 uM incubated for 24 hrs by Annexin V-FITC/PI staining based flow cytometric analysis (reference value: 99.8 %); type: functional
Outline: (§3)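 CAL27 cells were treated with vehicle, doxorubicin or test compounds at 10–63 μM, and apoptosis was assessed by annexin V–FITC/PI staining with flow cytometry. Cells were scored as live, early apoptotic, late apoptotic or necrotic. The vehicle was DMSO (0.01%).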

CAL-27 [11] = assay: Induction of apoptosis in human CAL-27 cells assessed as early apoptotic cells at 0.5 uM incubated for 24 hrs by Annexin V-FITC/PI staining based flow cytometric analysis (reference value: 0.1 %); type: functional; outline: as §3
CAL-27 [12] = assay: Induction of apoptosis in human CAL-27 cells assessed as late apoptotic cells at 0.5 uM incubated for 24 hrs by Annexin V-FITC/PI staining based flow cytometric analysis (reference value: 0.1 %); type: functional; outline: as §3
CAL-27 [13] = assay: Induction of apoptosis in human CAL-27 cells assessed as necrotic cells at 0.5 uM incubated for 24 hrs by Annexin V-FITC/PI staining based flow cytometric analysis (reference value: 0.0 %); type: functional; outline: as §3
SCC-9 [14] = assay: Induction of apoptosis in human SCC-9 cells assessed as live cells at 0.5 uM incubated for 24 hrs by Annexin V-FITC/PI staining based flow cytometric analysis (reference value: 95.7 %); type: functional
SCC-9 [15] = assay: Induction of apoptosis in human SCC-9 cells assessed as early apoptotic cells at 0.5 uM incubated for 24 hrs by Annexin V-FITC/PI staining based flow cytometric analysis (reference value: 2.8 %); type: functional
SCC-9 [16] = assay: Induction of apoptosis in human SCC-9 cells assessed as late apoptotic cells at 0.5 uM incubated for 24 hrs by Annexin V-FITC/PI staining based flow cytometric analysis (reference value: 1.4 %); type: functional
SCC-9 [17] = assay: Induction of apoptosis in human SCC-9 cells assessed as necrotic cells at 0.5 uM incubated for 24 hrs by Annexin V-FITC/PI staining based flow cytometric analysis (reference value: 0.1 %); type: functional

Work on `COc1cccc2c1C(=O)c1c(O)c3c(c(O)c1C2=O)C[C@@](O)(C(=O)CO)C[C@@H]3O[C@H]1C[C@H](N)[C@H](O)[C@H](C)O1` [DOXORUBICIN] yielded an IC50 (HCT-15) of 0.8 µM, an IC50 (CAL-27 [1]) of 0.4 µM and an IC50 (SCC-9 [2]) of 0.39 µM. For the same compound, the IC50 (A549) was 0.8 µM, the IC50 [3] was 0.8 µM and the Activity (CAL-27 [4]) was 59.7%. The Activity (CAL-27 [5]) was 4.2%, the Activity (CAL-27 [6]) was 34.3% and the Activity (SCC-9 [7]) was 29%. It also gave an Activity (SCC-9 [8]) of 16.31%, an Activity (SCC-9 [9]) of 55.6% and an Activity (CAL-27 [10]) of 16%. For the same compound, the Activity (CAL-27 [11]) was 0.7%, the Activity (CAL-27 [12]) was 58.9% and the Activity (CAL-27 [13]) was 24.4%. For the same compound, the Activity (SCC-9 [14]) was 7.1%, the Activity (SCC-9 [15]) was 0.3% and the Activity (SCC-9 [16]) was 41%. It also gave an Activity (SCC-9 [17]) of 51.5%.
